Measurements of several laboratories.
Target: Transient receptor potential cation channel subfamily M member 6 (TRPM6, Homo sapiens, UniProt Q9BX84)

`CN(CCCC(F)(F)F)c1nccc(-c2cnn3ncccc23)n1` gave a remaining binding of 100% (binding; 1 µM).
`COc1ncc2cc3ccccc3nc2c1C#N` gave a remaining binding of 92% (cell-free assay, competition with immobilised ligand; 5 µM).
`CNC(=O)[C@@H]1CC[C@@H](n2c(-c3ccc4cnccc4c3)nc3ccc(C(=O)NCc4cccc(C(N)=O)c4)cc32)C1` has a remaining binding of 83% (binding, competition with immobilised ligand; 1 µM).
With `C[C@@H](c1ccc(-n2cnc3c(N)ncnc32)cc1)N1CCc2nn(C)c(Cc3ccccc3)c2C1=O` the remaining binding was 76% (binding, competition with immobilised ligand; 0.1 µM).
For `Cc1cnc(Nc2ccc(C(=O)N3CCC(N4CCCC4)CC3)cc2)nc1-c1cc2ccccc2s1`, the remaining binding was 100% (binding, competition with immobilised ligand; 1 µM).
With `C[C@H]1CCN(c2nccc(-c3cnn4ncccc34)n2)C1` the remaining binding was 94% (binding; 1 µM).
`O=C(O)[C@H]1[C@H](Cn2nnc3ccccc3c2=O)CC[C@@H]1C(=O)c1ccc(OCCC2CCOCC2)cc1` has a remaining binding of 100% (cell-free assay, competition with immobilised ligand; 1 µM).
With `CN(C)c1nccc(-c2cnc3ncccn23)n1` the remaining binding was 75% (binding; 1 µM).
`CN([C@@H]1CCc2c(CC(=O)O)c3cc(S(C)(=O)=O)ccc3n2C1)S(=O)(=O)c1ccc(F)cc1` gave a remaining binding of 74% (cell-free assay, competition with immobilised ligand; 1 µM).
`O=C(NCCCN1CCOCC1)c1ccc(Nc2ncc(Cl)c(-c3ccc(Cl)s3)n2)cc1` has a remaining binding of 100% (binding, competition with immobilised ligand; 1 µM).
The remaining binding of `CN(c1nccc(-c2cnn3ncccc23)n1)C1CC1` is reported as 100% (binding; 1 µM).
`CCN1CCN(Cc2ccc(C(=O)Nc3ccc(C)c(Oc4ccc5c(c4)CC(=O)N5)c3)cc2C(F)(F)F)CC1` gave a remaining binding of 100% (binding, competition with immobilised ligand; 1 µM).
`O=C(Nc1c[nH]nc1C(=O)NC1CCNCC1)c1cc(F)cc(F)c1` gave a remaining binding of 88% (binding, competition with immobilised ligand; 1 µM).
`Cc1c[nH]c2nccc(Oc3c(F)cc(Nc4cc(Cl)nc(N)n4)cc3F)c12` has a remaining binding of 83% (cell-free assay, competition with immobilised ligand; 0.1 µM).
The remaining binding of `O=C(c1ccc(Nc2ncc(Cl)c(-c3ccc(Cl)s3)n2)cc1)N1CCC(N2CCCC2)CC1` is reported as 100% (binding, competition with immobilised ligand; 1 µM).
`CN(C)C(=O)Cn1cc(-c2nc([C@@](C)(c3ccc(-c4cnc(N)nc4)cc3)C3CC3)no2)cn1` gave a remaining binding of 78% (cell-free assay, competition with immobilised ligand; 1 µM).
For `COc1cnc(Nc2cccc(S(N)(=O)=O)c2)nc1N1CCN(c2ccccc2)CC1`, the remaining binding was 90% (binding, competition with immobilised ligand; 1 µM).
With `F[C@@H]1CCN(c2nccc(-c3cnn4ncccc34)n2)C1` the remaining binding was 100% (binding; 1 µM).
`COc1ccc2c(c1)O[C@@H](c1ccc(OC)c(OC)c1)C[C@H]2NC(=O)C1(c2ccc3c(c2)OC(F)(F)O3)CC1` has a remaining binding of 82% (cell-free assay, competition with immobilised ligand; 1 µM).
`N[C@@H]1CCN(c2nccc(-c3cnn4ncccc34)n2)C1` gave a remaining binding of 100% (binding; 1 µM).
The remaining binding of `CNCc1ccccc1-c1csc([C@@H](C)Nc2nc(C)nc3cc(OC)c(OC)cc23)c1` is reported as 91% (cell-free assay, competition with immobilised ligand; 1 µM).
